From ChEMBL document CHEMBL3046238, “Synthesis and biological activity evaluation of 1,2,3-thiadiazole derivatives as potential elicitors with highly systemic acquired resistance” (2009)
Activity calls are given as the source filed them. The rule behind the calls is not given here.

Assays:
Assay type in all cases: functional
[1] = tested on: Fusarium oxysporum f. sp. vasinfectum; experiment: Antifungal activity against Fusarium oxysporum f. sp. vasinfectum assessed as growth inhibition at 50 ug/mL measured after 2 days post dose; details: for inhibition of growth at 50 µg/mL: 48 h, read-out: GI
[2] = tested on: Botrytis cinerea; experiment: Antifungal activity against Botryotinia fuckeliana assessed as growth inhibition at 50 ug/mL measured after 2 days post dose; details: for inhibition of growth at 50 µg/mL: 48 h, read-out: GI
[3] = tested on: Fusarium oxysporum; experiment: Antifungal activity against Fusarium oxysporum assessed as growth inhibition at 50 ug/mL measured after 2 days post dose; details: 48 h, read-out: GI
[4] = tested on: Alternaria mali; experiment: Antifungal activity against Alternaria mali assessed as growth inhibition at 50 ug/mL measured after 2 days post dose; details: for inhibition of growth at 50 µg/mL: 48 h, read-out: GI
[5] = tested on: Botryosphaeria berengeriana; experiment: Antifungal activity against Botryosphaeria berengeriana assessed as growth inhibition at 50 ug/mL measured after 2 days post dose; details: for inhibition of growth at 50 µg/mL: 48 h, read-out: GI
[6] = tested on: Mycosphaerella arachidis; experiment: Antifungal activity against Mycosphaerella arachidis assessed as growth inhibition at 50 ug/mL measured after 2 days post dose; details: for inhibition of growth at 50 µg/mL: 48 h, read-out: GI
[7] = tested on: Tobacco mosaic virus; experiment: Induction of systemic acquired resistance against Tobacco mosaic virus (TMV) in tobacco plants exposed to 500 ug/mL compound through leaf spray followed by 7 days culture under green house conditions assessed as inhibition of viral growth in leaves infected with Tobacco mosaic virus (TMV) measured 72 hr post viral infection by half-leaf juice rubbing method; set-up: scale not given: the % may be the effect or the level left
How it was run: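 Tobacco plants received compound by leaf spray or by soil irrigation, with double-distilled water as CK. Newly grown leaves were then rub-inoculated with TMV (5.88×10-2 μg/mL), and plants were kept at 25 °C for 72 h. Lesions on inoculated leaves were counted. Inhibition = (CK−A)/CK×100 from mean lesion numbers versus control.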

[8] = tested on: Ustilaginoidea virens; experiment: Antifungal activity against Villosiclava virens assessed as growth inhibition at 50 ug/mL measured after 2 days post dose; details: for inhibition of growth at 50 µg/mL: 48 h, read-out: GI
[9] = tested on: Cytospora mali; experiment: Antifungal activity against Valsa mali assessed as growth inhibition at 50 ug/mL measured after 2 days post dose; details: for inhibition of growth at 50 µg/mL: 48 h, read-out: GI
[10] = tested on: Rhizoctonia solani; experiment: Antifungal activity against Rhizoctonia solani assessed as growth inhibition at 50 ug/mL measured after 2 days post dose; details: for inhibition of growth at 50 µg/mL: 48 h, read-out: GI
[11] = tested on: Puccinia triticina; experiment: Antifungal activity against Puccinia triticina inoculated on 500 ug/mL compound pre-treated wheat plants with 3 to 5 leaves assessed as growth inhibition
How it was run: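 Healthy wheat plants at the 3-5 leaf stage were sprayed with compound (500 μg/mL) and then inoculated with spores. Inhibition percentage was calculated against the corresponding spore stack.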

[12] = tested on: Fusarium graminearum; experiment: Antifungal activity against Fusarium graminearum assessed as growth inhibition at 50 ug/mL measured after 2 days post dose; details: for inhibition of growth at 50 µg/mL: 48 h, read-out: GI
How it was run: (§1)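 Compound stock at 500 μg/mL in DMF, diluted with sterile water in the dish and mixed into potato dextrose agar before setting. A 4 mm diameter fungal plug is placed on the plate and cultured at 24-26 °C. Colony diameter is measured after 2 days.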

[13] = tested on: Fusarium fujikuroi; experiment: Antifungal activity against Fusarium fujikuroi assessed as growth inhibition at 50 ug/mL measured after 2 days post dose; details: for inhibition of growth at 50 µg/mL: 48 h, read-out: GI
[14] = tested on: Ceratobasidium cereale; experiment: Antifungal activity against Ceratobasidium cereale assessed as growth inhibition at 50 ug/mL measured after 2 days post dose; details: for inhibition of growth at 50 µg/mL: 48 h, read-out: GI
[15] = tested on: Alternaria solani; experiment: Antifungal activity against Alternaria solani assessed as growth inhibition at 50 ug/mL measured after 2 days post dose; details: 48 h, read-out: GI
[16] = tested on: Sclerotinia sclerotiorum; experiment: Antifungal activity against Sclerotinia sclerotiorum assessed as growth inhibition at 50 ug/mL measured after 2 days post dose; details: 48 h, read-out: GI
[17] = tested on: Phytophthora infestans; experiment: Antifungal activity against Phytophthora infestans assessed as growth inhibition at 50 ug/mL measured after 2 days post dose; details: for inhibition of growth at 50 µg/mL: 48 h, read-out: GI; how it was run: as §1
[18] = tested on: Colletotrichum gloeosporioides; experiment: Antifungal activity against Glomerella cingulata assessed as growth inhibition at 50 ug/mL measured after 2 days post dose; details: for inhibition of growth at 50 µg/mL: 48 h, read-out: GI

| Compound | inhibition of growth at 50 µg/mL [3] | inhibition of growth at 50 µg/mL [5] | inhibition of growth at 50 µg/mL [6] | Activity [7] | growth inhibition (GI) [11] | inhibition of growth at 50 µg/mL [12] | inhibition of growth at 50 µg/mL [15] | inhibition of growth at 50 µg/mL [16] | inhibition of growth at 50 µg/mL [17] | inhibition of growth at 50 µg/mL [18] | inhibition of growth at 50 µg/mL [1] | inhibition of growth at 50 µg/mL [2] | inhibition of growth at 50 µg/mL [4] | inhibition of growth at 50 µg/mL [8] | inhibition of growth at 50 µg/mL [9] | inhibition of growth at 50 µg/mL [10] | inhibition of growth at 50 µg/mL [13] | inhibition of growth at 50 µg/mL [14] | growth inhibition (GI) [17] | further results |
| --- | --- | --- | --- | --- | --- | --- | --- | --- | --- | --- | --- | --- | --- | --- | --- | --- | --- | --- | --- | --- |
| Cc1nnsc1-c1nnc(-c2ccco2)o1 | 19.1% | 38.9% | 87.5% | 0% | 0% | 22.2% | 53.6% | 0% | 0% | 42.1% |  |  |  |  |  |  |  |  |  | growth inhibition (GI) [1]: inactive; growth inhibition (GI) [2]: inactive; growth inhibition (GI) [4]: inactive; growth inhibition (GI) [8]: inactive; growth inhibition (GI) [9]: inactive; growth inhibition (GI) [10]: inactive; growth inhibition (GI) [13]: inactive; growth inhibition (GI) [14]: inactive |
| Cc1nn(-c2ccccc2)nc1-c1nnc(-c2snnc2C)o1 | 0% | 44.4% | 17.6% | 10% | 0% | 31% | 17.6% | 23.5% |  | 0% | 0% | 41.4% | 31% | 0% | 22.2% | 0% | 0% | 37.9% | inactive |  |
| CCCc1c(-c2nnc(-c3snnc3C)o2)cnn1-c1ccc(Cl)cc1 | 0% | 44.4% | 41.2% | 0% | 0% | 48.3% | 17.6% | 23.5% |  | 0% | 0% | 31% | 27.6% | 0% | 19.4% | 0% | 31% | 31% | inactive |  |
| Cc1ccc(-c2nnc(-c3snnc3C)o2)cc1 | 0% |  |  | 0% | 11% |  | 18.4% | 56% | 0% |  |  | 2.1% |  |  |  | 67.9% |  |  |  | growth inhibition (GI) [1]: inactive; growth inhibition (GI) [4]: inactive; growth inhibition (GI) [5]: inactive; growth inhibition (GI) [6]: inactive; growth inhibition (GI) [8]: inactive; growth inhibition (GI) [9]: inactive; growth inhibition (GI) [12]: inactive; growth inhibition (GI) [13]: inactive; growth inhibition (GI) [14]: inactive; growth inhibition (GI) [18]: inactive |
| CCc1cc(-c2nnc(-c3snnc3C)o2)nn1C | 26.5% | 16.7% | 33.3% | 20% | 20% | 27.8% | 17.9% | 0% | 17.1% | 42.1% |  |  |  |  |  |  |  |  |  | growth inhibition (GI) [1]: inactive; growth inhibition (GI) [2]: inactive; growth inhibition (GI) [4]: inactive; growth inhibition (GI) [8]: inactive; growth inhibition (GI) [9]: inactive; growth inhibition (GI) [10]: inactive; growth inhibition (GI) [13]: inactive; growth inhibition (GI) [14]: inactive |
| Cc1nnsc1-c1nnc(-c2snnc2C)o1 | 31.3% | 38.1% | 13.6% | 0% | 28% | 31.6% | 44.7% | 32.1% |  | 13.8% | 0% | 0% | 0% | 0% | 0% | 0% | 21.1% | 0% | inactive |  |
| Cc1cccc(-c2nnc(-c3snnc3C)o2)c1 | 0% | 47.2% | 23.5% | inactive | 98% | 24.1% | 0% | 23.5% | 17.1% | 0% | 0% | 37.9% | 41.4% | 0% | 47.2% | 0% | 24.1% | 37.9% |  |  |
| Cc1nnsc1-c1nnc(/C=C/c2ccccc2)o1 | 36.3% | 46% | 27.3% | 0% | 20% | 36.8% | 31.6% | 0% | 20% | 13.8% | 23.7% | 0% | 0% | 0% | 20.3% | 0% | 21.1% | 0% |  |  |
| CCCCCCCc1nnc(-c2snnc2C)o1 | 12.5% | 25.4% | 0% | 0% | 83% | 34.2% | 31.6% | 32.1% | 100% | 42.1% | 0% | 0% | 38.9% | 0% | 0% | 26.6% | 21.1% | 0% |  |  |
| Cc1ccc(-c2nnc(-c3snnc3C)o2)s1 | 31.3% | 39.7% | 9% | inactive | 0% | 21.1% | 36.8% | 40.5% |  | 13.8% | 0% | 0% | 38.9% | 0% | 0% | 0% | 21.1% | 0% | inactive |  |
| Cc1ccc(-c2nnc(-c3snnc3C)o2)c(Cl)n1 | 0% | 38.9% | 23.5% | 30% | 17% | 31% | 0% | 0% | 30% | 0% | 0% | 17.2% | 24.1% | 17.6% | 22.2% | 22.2% | 17.2% | 13.8% |  |  |
| Cc1nnsc1-c1nnc(-c2ccc(=O)[nH]c2)o1 | 33.3% | 23.5% | 0% | inactive | inactive | 13.8% | 31% | 53.6% | 31% | 13.8% | 24.1% | 21.1% | 27.3% | 22.2% | 47.2% | 44.4% | 17.6% | 13.8% |  |  |
